Assay results reported in article PMC12618243 (Nature Structural & Molecular Biology, 2025).
Like-named read-outs stand apart in the source and are kept apart here.

What was measured:
OSH6 [1] = target: T1, OSH6 (Saccharomyces cerevisiae, UniProt Q02201); test: ITC binding of IST2 peptides to OSH6; design: species or system S. cerevisiae; conditions: R750A peptide, Extended Data Fig. 7l
T1 sequence (Q02201 1-448): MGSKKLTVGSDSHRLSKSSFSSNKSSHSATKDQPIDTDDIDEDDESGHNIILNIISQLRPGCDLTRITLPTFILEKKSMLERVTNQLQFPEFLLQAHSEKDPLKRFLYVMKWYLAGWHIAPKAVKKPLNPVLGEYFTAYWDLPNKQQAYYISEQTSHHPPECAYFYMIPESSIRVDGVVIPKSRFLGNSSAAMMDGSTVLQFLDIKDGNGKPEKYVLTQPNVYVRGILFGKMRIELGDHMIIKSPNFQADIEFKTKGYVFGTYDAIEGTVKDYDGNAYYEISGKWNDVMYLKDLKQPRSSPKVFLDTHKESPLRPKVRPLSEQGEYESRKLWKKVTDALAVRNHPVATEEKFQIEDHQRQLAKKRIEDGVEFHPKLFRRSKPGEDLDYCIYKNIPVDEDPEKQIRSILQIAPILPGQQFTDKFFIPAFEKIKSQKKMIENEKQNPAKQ

OSH6 [2] = target: T1, OSH6; test: Pulldown of OSH6 by GST-tagged IST2 peptides; type: binding, S. cerevisiae
Outline: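 GST-tagged IST2 peptides (OSH6-binding epitope, varying length) expressed in E. coli BL21 (0.3 mM IPTG at OD600 0.8, 25 °C, 2.5 h). Coated beads incubated with 5 µM (final) OSH6 plus BSA, 1 h, 4 °C. Beads washed without BSA, taken into SDS sample buffer.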

cryo-EM structure [3] = target: the molecule itself; test: cryo-EM structure
MSP2N2 = test: SEC of OSH6 with scaffold protein MSP2N2 in absence of lipids; type: binding; conditions: no lipids, 1.2× molar excess MSP2N2, 30 min, performed once
cryo-EM structure [4] = target: the molecule itself; test: cryo-EM structure; remark: listed apart in the source
[5] = system: S. cerevisiae ist2;psd1-KO strain (AWY327); test: Yeast complementation; type: cell-based; conditions: 2% galactose, 30 °C, 3–4 days
[6] = cited from earlier work
OSH6 [7] = target: T1, OSH6; test: SEC coelution of IST2fl and OSH6; type: binding, S. cerevisiae
[8] = target: T2, OSH6 purified from E. coli (S. cerevisiae, UniProt Q02201 1-448); test: pull-down
T2 sequence: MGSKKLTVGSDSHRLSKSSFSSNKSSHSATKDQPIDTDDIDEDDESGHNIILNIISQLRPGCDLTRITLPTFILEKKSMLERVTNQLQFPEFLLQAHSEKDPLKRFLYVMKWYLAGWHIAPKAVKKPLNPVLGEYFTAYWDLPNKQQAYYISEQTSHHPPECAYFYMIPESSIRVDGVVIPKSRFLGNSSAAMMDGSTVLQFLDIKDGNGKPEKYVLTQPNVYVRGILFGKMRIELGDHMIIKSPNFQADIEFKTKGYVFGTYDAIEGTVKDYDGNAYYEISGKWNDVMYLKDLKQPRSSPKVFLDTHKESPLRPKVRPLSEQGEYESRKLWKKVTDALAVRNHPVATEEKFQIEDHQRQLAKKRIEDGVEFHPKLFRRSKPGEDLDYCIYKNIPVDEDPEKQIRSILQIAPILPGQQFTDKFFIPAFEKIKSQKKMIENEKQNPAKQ

In the case of “Substitution of R750 to alanine: peptide encompassing residues 732-761 of IST2 carrying the mutation R750A (ITC) (VAGATLPETIPTSKNYYLAFDEDGKSIRDA; UniProt P38250 732-761, looked up, fragment R750A)”, the “Binding to OSH6 by ITC (in words)” value (OSH6 [1]) is reported as “severely compromise binding to OSH6” and the “OSH6 interaction in pulldown (in words)” value (OSH6 [2]) is reported as “severely compromise binding to OSH6”.

B1: IST2 containing residues 1-716 (domain or fragment)
chain: MSQTITSLDPNCVIVFNKTSSANEKSLNVEFKRLNIHSIIEPGHDLQTSYAFIRIHQDNAKPLFSFLQNLDFIESIIPYHDTELSDDLHKLISISKSKILEAPKQYELYNLSNLTNNPKQSLYFAFLQNYIKWLIPFSFFGLSIRFLSNFTYEFNSTYSLFAILWTLSFTAFWLYKYEPFWSDRLSKYSSFSTIEFLQDKQKAQKKASSVIMLKKCCFIPVALLFGAILLSFQLYCFALEIFIKQIYNGPMISILSFLPTILICTFTPVLTVIYNKYFVEPMTKWENHSSVVNAKKSKEAKNFVIIFLSSYVPLLITLFLYLPMGHLLTAEIRTKVFNAFSILARLPTHDSDFIIDTKRYEDQFFYFIVINQLIQFSMENFVPSLVSIAQQKINGPNPNFVKAESEIGKAQLSSSDMKIWSKVKSYQTDPWGATFDLDANFKKLLLQFGYLVMFSTIWPLAPFICLIVNLIVYQVDLRKAVLYSKPEYFPFPIYDKPSSVSNTQKLTVGLWNSVLVMFSILGCVITATLTYMYQSCNIPGVGAHTSIHTNKAWYLANPINHSWINIVLYAVFIEHVSVAIFFLFSSILKSSHDDVANGIVPKHVVNVQNPPKQEVFEKIPSPEFNSNNEKELVQRKGSANEKLHQELGEKQPASSANGYEAHAATHANNDPSSLSSASSPSLSSSSSSSKTGVVKAVDNDTAGSAGKKPLATESTE
In the case of B1, the “stoichiometry N” value (cryo-EM structure [3]) is reported as 2.

B2: OSH6: soluble lipid transfer protein, PS–PtdIns4P exchanger of S. cerevisiae (protein)
chain: MGSKKLTVGSDSHRLSKSSFSSNKSSHSATKDQPIDTDDIDEDDESGHNIILNIISQLRPGCDLTRITLPTFILEKKSMLERVTNQLQFPEFLLQAHSEKDPLKRFLYVMKWYLAGWHIAPKAVKKPLNPVLGEYFTAYWDLPNKQQAYYISEQTSHHPPECAYFYMIPESSIRVDGVVIPKSRFLGNSSAAMMDGSTVLQFLDIKDGNGKPEKYVLTQPNVYVRGILFGKMRIELGDHMIIKSPNFQADIEFKTKGYVFGTYDAIEGTVKDYDGNAYYEISGKWNDVMYLKDLKQPRSSPKVFLDTHKESPLRPKVRPLSEQGEYESRKLWKKVTDALAVRNHPVATEEKFQIEDHQRQLAKKRIEDGVEFHPKLFRRSKPGEDLDYCIYKNIPVDEDPEKQIRSILQIAPILPGQQFTDKFFIPAFEKIKSQKKMIENEKQNPAKQ
modifications: left off: GST, N-terminal, cleaved
In the case of B2, the “Interaction with isolated scaffold protein (in words)” value (MSP2N2) is reported as “nor did we detect interactions with the isolated scaffold protein”.

B3: full-length IST2 (natural protein)
chain: MSQTITSLDPNCVIVFNKTSSANEKSLNVEFKRLNIHSIIEPGHDLQTSYAFIRIHQDNAKPLFSFLQNLDFIESIIPYHDTELSDDLHKLISISKSKILEAPKQYELYNLSNLTNNPKQSLYFAFLQNYIKWLIPFSFFGLSIRFLSNFTYEFNSTYSLFAILWTLSFTAFWLYKYEPFWSDRLSKYSSFSTIEFLQDKQKAQKKASSVIMLKKCCFIPVALLFGAILLSFQLYCFALEIFIKQIYNGPMISILSFLPTILICTFTPVLTVIYNKYFVEPMTKWENHSSVVNAKKSKEAKNFVIIFLSSYVPLLITLFLYLPMGHLLTAEIRTKVFNAFSILARLPTHDSDFIIDTKRYEDQFFYFIVINQLIQFSMENFVPSLVSIAQQKINGPNPNFVKAESEIGKAQLSSSDMKIWSKVKSYQTDPWGATFDLDANFKKLLLQFGYLVMFSTIWPLAPFICLIVNLIVYQVDLRKAVLYSKPEYFPFPIYDKPSSVSNTQKLTVGLWNSVLVMFSILGCVITATLTYMYQSCNIPGVGAHTSIHTNKAWYLANPINHSWINIVLYAVFIEHVSVAIFFLFSSILKSSHDDVANGIVPKHVVNVQNPPKQEVFEKIPSPEFNSNNEKELVQRKGSANEKLHQELGEKQPASSANGYEAHAATHANNDPSSLSSASSPSLSSSSSSSKTGVVKAVDNDTAGSAGKKPLATESTEKRNSLVKVPTVGSYGVAGATLPETIPTSKNYYLRFDEDGKSIRDAKSSAESSNATNNNTLGTESKLLPDGDAVDALSRKIDQIPKIAVTGGENNENTQAKDDAATKTPLIKDANIKPVVNAAVNDNQSKVSVATEQTKKTEVSTKNGPSRSISTKETKDSARPSNNNTTTTTTTDATQPHHHHHHHRHRDAGVKNVTNNSKTTESSSSSSAAKEKPKHKKGLLHKLKKKL
With B3 the “stoichiometry N” value (cryo-EM structure [4]) was 2.

B4: IST2: full-length wild-type IST2, 946 residues, S. cerevisiae (protein)
chain: MSQTITSLDPNCVIVFNKTSSANEKSLNVEFKRLNIHSIIEPGHDLQTSYAFIRIHQDNAKPLFSFLQNLDFIESIIPYHDTELSDDLHKLISISKSKILEAPKQYELYNLSNLTNNPKQSLYFAFLQNYIKWLIPFSFFGLSIRFLSNFTYEFNSTYSLFAILWTLSFTAFWLYKYEPFWSDRLSKYSSFSTIEFLQDKQKAQKKASSVIMLKKCCFIPVALLFGAILLSFQLYCFALEIFIKQIYNGPMISILSFLPTILICTFTPVLTVIYNKYFVEPMTKWENHSSVVNAKKSKEAKNFVIIFLSSYVPLLITLFLYLPMGHLLTAEIRTKVFNAFSILARLPTHDSDFIIDTKRYEDQFFYFIVINQLIQFSMENFVPSLVSIAQQKINGPNPNFVKAESEIGKAQLSSSDMKIWSKVKSYQTDPWGATFDLDANFKKLLLQFGYLVMFSTIWPLAPFICLIVNLIVYQVDLRKAVLYSKPEYFPFPIYDKPSSVSNTQKLTVGLWNSVLVMFSILGCVITATLTYMYQSCNIPGVGAHTSIHTNKAWYLANPINHSWINIVLYAVFIEHVSVAIFFLFSSILKSSHDDVANGIVPKHVVNVQNPPKQEVFEKIPSPEFNSNNEKELVQRKGSANEKLHQELGEKQPASSANGYEAHAATHANNDPSSLSSASSPSLSSSSSSSKTGVVKAVDNDTAGSAGKKPLATESTEKRNSLVKVPTVGSYGVAGATLPETIPTSKNYYLRFDEDGKSIRDAKSSAESSNATNNNTLGTESKLLPDGDAVDALSRKIDQIPKIAVTGGENNENTQAKDDAATKTPLIKDANIKPVVNAAVNDNQSKVSVATEQTKKTEVSTKNGPSRSISTKETKDSARPSNNNTTTTTTTDATQPHHHHHHHRHRDAGVKNVTNNSKTTESSSSSSAAKEKPKHKKGLLHKLKKKL
modifications: left off: SBP, N-terminal, state not stated | myc, N-terminal, state not stated
For B4, the “Growth complementation (in words)” value [5] is given as “growth deficit can be alleviated”, the “Scrambling activity, previous publication (in words)” value [6] is given as “refuting scrambling activity” and the “Coelution as a complex on SEC (in words)” value (OSH6 [7]) is given as “coelute as a complex on size-exclusion chromatography”.

B5: GST fusion of the IST2 peptide encompassing residues 732-759 (peptide)
chain: VAGATLPETIPTSKNYYLRFDEDGKSIR
B5: binds [8].
